What was measured:
Format in all cases: functional
[1] = Inhibition of lipopolysaccharide TNFalpha production in human PMNC at 0.3 ug/mL by ELISA
Outline: (§1)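 Cytokine (IL-1β, IL-2, IL-4, TNF) concentrations were measured directly by ELISA in the culture supernatants. The paper attributes the cytokines to macrophages in the culture.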

[2] = Inhibition of lipopolysaccharide IL2 production in human PMNC at 0.3 ug/mL by ELISA; outline: as §1
[3] = Inhibition of lipopolysaccharide IL4 production in human PMNC at 0.3 ug/mL by ELISA; outline: as §1
[4] = Inhibition of lipopolysaccharide IL1-beta production in human PMNC at 0.3 ug/mL by ELISA; outline: as §1

C[C@]12C=CC(=O)C=C1CC[C@@H]1[C@@H]2[C@@H](O)C[C@@]2(C)[C@H]1CC[C@]2(O)C(=O)CO [PREDNISOLONE]
inhibition at 0.3 µg/mL [1]: 47.9% | inhibition at 0.3 µg/mL [2]: 30.6% | inhibition at 0.3 µg/mL [3]: 40.7% | inhibition at 0.3 µg/mL [4]: 24.8%

Reference: ChEMBL document CHEMBL1150167, “Sesquiterpenes from Ferula penninervis” (2002)
